Experimental findings from ChEMBL document CHEMBL4229322, “Antibacterial Paramagnetic Quinones from Actinoallomurus” (2017) are described below.

Common to all, as to format: functional
One assay concerns Acinetobacter baumannii. Briefly: Antimicrobial activity against Acinetobacter baumannii ATCC 13637 by broth microdilution method. Background: In broth dilution the organism is exposed to a series of concentrations in liquid medium.
The test system of assay [1] is Escherichia coli. Kind of assay: Antimicrobial activity against Escherichia coli ATCC 25922 by broth microdilution method.
A further assay deals with Moraxella catarrhalis. Kind of assay: Antimicrobial activity against Moraxella catarrhalis L3292 by broth microdilution method.
Assay [2] has as its system Stenotrophomonas maltophilia. Briefly: Antimicrobial activity against Stenotrophomonas maltophilia L3030 by broth microdilution method.
Assay [3] concerns Escherichia coli. Kind of assay: Antimicrobial activity against hyperpermeable Escherichia coli G1640 by broth microdilution method.
The subject of the next assay is Haemophilus influenzae. Briefly: Antimicrobial activity against Haemophilus influenzae L3296 by broth microdilution method.
Assay [4] deals with Escherichia coli. Kind of assay: Antimicrobial activity against delta-tolC containing Escherichia coli L4242 by broth microdilution method.
In assay [5] the test system is Mycolicibacterium smegmatis. Kind of assay: Antimicrobial activity against Mycobacterium smegmatis str. MC2 155 by broth microdilution method.
The subject of assay [6] is Staphylococcus haemolyticus. Briefly: Antimicrobial activity against methicillin-resistant Staphylococcus haemolyticus L1730 by broth microdilution method. In outline:
(§1)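 CLSI broth microdilution in Müller Hinton broth containing 20 mg/L CaCl2 and 10 mg/L MgCl2. Clinical isolates inoculated at 5 × 10^5 cfu/mL and incubated at 37 °C for 20−24 h. MIC read as the lowest inhibiting concentration.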

Assay [7] has as its system Enterococcus faecium. Kind of assay: Antimicrobial activity against VanA expressing Enterococcus faecium L569 by broth microdilution method.
Assay [8] deals with Lactobacillus delbrueckii. Briefly: Antimicrobial activity against Lactobacillus delbrueckii ATCC 4797 by broth microdilution method.
In assay [9] the test system is Staphylococcus aureus. Kind of assay: Antimicrobial activity against glycopeptide-intermediate resistant Staphylococcus aureus L3797 by broth microdilution method. In outline: as §1
In a further assay the test system is Pseudomonas aeruginosa. Kind of assay: Antimicrobial activity against Pseudomonas aeruginosa ATCC 27853 by broth microdilution method.
Assay [10] concerns Enterococcus faecium. Kind of assay: Antimicrobial activity against VanS expressing Enterococcus faecium L568 by broth microdilution method.
Another assay has as its system Bacteroides fragilis. Briefly: Antimicrobial activity against Bacteroides fragilis ATCC 25285 by broth microdilution method.
The test system of assay [11] is Streptococcus pyogenes. Kind of assay: Antimicrobial activity against Streptococcus pyogenes ATCC BAA 1407 by broth microdilution method.
Assay [12] relates to Streptococcus pyogenes. Kind of assay: Antimicrobial activity against Streptococcus pyogenes L49 by broth microdilution method.
The subject of assay [13] is Staphylococcus aureus. Briefly: Antimicrobial activity against methicillin-sensitive Staphylococcus aureus ATCC 6538P by broth microdilution method.
Assay [14] relates to Staphylococcus aureus. Kind of assay: Antimicrobial activity against methicillin-resistant Staphylococcus aureus L1400 by broth microdilution method. In outline: as §1
For assay [15], the system named is Streptococcus pyogenes. Briefly: Antimicrobial activity against Streptococcus pyogenes ATCC BAA 1402 by broth microdilution method.
The test system of the next assay is Cutibacterium acnes. Kind of assay: Antimicrobial activity against Propionibacterium acnes ATCC 25476 by broth microdilution method.
The subject of assay [16] is Staphylococcus aureus. Kind of assay: Antimicrobial activity against glycopeptide-intermediate resistant Staphylococcus aureus L3798 by broth microdilution method. The method in brief: as §1
The next assay has as its system Clostridioides difficile. Kind of assay: Antimicrobial activity against Clostridium difficile L4013 by broth microdilution method.
Assay [17] relates to Staphylococcus haemolyticus. Kind of assay: Antimicrobial activity against methicillin-sensitive Staphylococcus haemolyticus L1729 by broth microdilution method.

In brackets after ≈: the same amount, converted by molar mass. Activity calls are given as the source filed them. The calls are words filed in the database; no cut-off is given here. Where only a bound is given, the exact number is not on record here.

Turning to GENTAMICIN, the MIC is 0.125 µg/mL against Acinetobacter baumannii; 0.25 µg/mL against Escherichia coli [1]; 0.25 µg/mL in the assay with Moraxella catarrhalis; 64 µg/mL in [2]; 0.25 µg/mL with Escherichia coli [3]; 128 µg/mL against Haemophilus influenzae. For the same molecule, the MIC against Escherichia coli [4] came out at 0.25 µg/mL; in [5], 16 µg/mL.

Turning to `COc1cc2c(=O)c3cc4c(=O)c(OC)cc(=O)c4c(O)c3c(=O)c2c2c1C(=O)OC2`, the MIC result (in [6]; with Enterococcus faecium [7]; in the assay with Acinetobacter baumannii; in assay [8]; with Staphylococcus aureus [9]; in the assay on Pseudomonas aeruginosa) was “Active” in each case. The MIC entry in the assay with Enterococcus faecium [10], in the assay with Bacteroides fragilis, with Escherichia coli [1], in the assay on Streptococcus pyogenes [11], in the assay with Moraxella catarrhalis and in the assay with Streptococcus pyogenes [12] was “Active” throughout. Besides, the MIC result (in the assay on Staphylococcus aureus [13]; in assay [2]; in the assay on Staphylococcus aureus [14]; in the assay on Streptococcus pyogenes [15]; in the assay on Escherichia coli [3]; in the assay with Cutibacterium acnes) was “Active” throughout. Moreover, the MIC result (with Haemophilus influenzae; in the assay on Escherichia coli [4]; in assay [5]; in the assay with Staphylococcus aureus [16]; in the assay with Clostridioides difficile; in [17]) was “Active” in each case.

As for `CNc1cc(=O)c2c(O)c3c(=O)c4c5c(c(OC)cc4c(=O)c3cc2c1=O)C(=O)OC5`, the MIC entry (in assay [6]; with Enterococcus faecium [7]; with Acinetobacter baumannii; in [8]; in the assay on Staphylococcus aureus [9]; in the assay on Pseudomonas aeruginosa) was “Active” throughout. In addition, the MIC result in the assay with Enterococcus faecium [10], in the assay on Bacteroides fragilis, with Escherichia coli [1], in the assay with Streptococcus pyogenes [11], in the assay with Moraxella catarrhalis and in the assay with Streptococcus pyogenes [12] was “Active” in each case. Also, the MIC entry (in the assay with Staphylococcus aureus [13]; in assay [2]; in the assay with Staphylococcus aureus [14]; with Streptococcus pyogenes [15]; in the assay on Escherichia coli [3]; in the assay on Cutibacterium acnes) was “Active” in each case. Also, the MIC entry (in the assay with Haemophilus influenzae; in the assay on Escherichia coli [4]; in assay [5]; in the assay on Staphylococcus aureus [16]; in the assay on Clostridioides difficile; in assay [17]) was “Active” each time.

On to `CN[C@H](CC(C)C)C(=O)N[C@H]1C(=O)N[C@@H](CC(N)=O)C(=O)N[C@H]2C(=O)N[C@H]3C(=O)N[C@H](C(=O)N[C@H](C(=O)O)c4cc(O)cc(O)c4-c4cc3ccc4O)[C@H](O)c3ccc(c(Cl)c3)Oc3cc2cc(c3O[C@@H]2O[C@H](CO)[C@@H](O)[C@H](O)[C@H]2O[C@H]2C[C@](C)(N)[C@H](O)[C@H](C)O2)Oc2ccc(cc2Cl)[C@H]1O` [VANCOMYCIN], for which the MIC was 128 µg/mL (≈ 88.3 µM) in assay [6]; > 128 µg/mL with Enterococcus faecium [7]; 128 µg/mL (≈ 88.3 µM) in the assay with Acinetobacter baumannii; > 128 µg/mL in assay [8]; 8 µg/mL (≈ 5.52 µM) against Staphylococcus aureus [9]; 2 µg/mL (≈ 1.38 µM) with Pseudomonas aeruginosa. Further, the MIC is 16 µg/mL (≈ 11 µM) with Bacteroides fragilis; > 128 µg/mL in the assay with Escherichia coli [1]; 32 µg/mL (≈ 22.1 µM) in the assay on Moraxella catarrhalis; 128 µg/mL (≈ 88.3 µM) in [2]; > 128 µg/mL in the assay on Escherichia coli [3]; 0.25 µg/mL (≈ 0.173 µM) with Cutibacterium acnes. Further, the MIC was > 128 µg/mL in the assay on Haemophilus influenzae; > 128 µg/mL in the assay with Escherichia coli [4]; > 128 µg/mL in assay [5]; 8 µg/mL (≈ 5.52 µM) in the assay on Staphylococcus aureus [16]; 0.5 µg/mL (≈ 0.345 µM) against Clostridioides difficile; 2 µg/mL (≈ 1.38 µM) in [17].

`O=C1OCc2c1c(O)cc1c(=O)c3cc4c(=O)c(O)cc(=O)c4c(O)c3c(=O)c21`: the MIC (in [6]; in the assay with Enterococcus faecium [7]; in the assay on Acinetobacter baumannii; in assay [8]; with Staphylococcus aureus [9]; in the assay on Pseudomonas aeruginosa) was > 16 µg/mL throughout. Further, the MIC in the assay with Enterococcus faecium [10] is > 16 µg/mL; against Bacteroides fragilis, > 16 µg/mL; in the assay with Escherichia coli [1] it was > 16 µg/mL; in the assay on Streptococcus pyogenes [11] it was 8 µg/mL (≈ 20.4 µM); against Moraxella catarrhalis, > 16 µg/mL; against Streptococcus pyogenes [12], 16 µg/mL (≈ 40.8 µM). The MIC is > 16 µg/mL in the assay with Staphylococcus aureus [13]; > 16 µg/mL in [2]; > 16 µg/mL with Staphylococcus aureus [14]; 8 µg/mL (≈ 20.4 µM) in the assay with Streptococcus pyogenes [15]; > 16 µg/mL against Escherichia coli [3]; > 16 µg/mL against Cutibacterium acnes. For the same molecule, the MIC against Haemophilus influenzae is > 16 µg/mL; in the assay with Escherichia coli [4], > 16 µg/mL; in assay [5], > 16 µg/mL; against Staphylococcus aureus [16], > 16 µg/mL; against Clostridioides difficile it was > 64 µg/mL; in [17], > 16 µg/mL.
